Source: ChEMBL document CHEMBL2029338, “Synthesis, biological evaluation, and molecular docking studies of benzyl, alkyl and glycosyl [2-(arylamino)-4,4-dimethyl-6-oxo-cyclohex-1-ene]carbodithioates, as potential immunomodulatory and immunosuppressive agents” (Bioorg Med Chem, 2012)
Values after ≈ are worked out from the molar mass of the structure shown.

Legend:
PBMC [1] = experiment: Immunosuppressive activity in human PBMC assessed as inhibition of PHA-induced cell proliferation after 72 hrs by [methyl-3H]thymidine incorporation assay; format: functional, cell-based
Summary of the method: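 Human PBMCs from healthy donor venous blood, isolated by density separation and cultured in RPMI-1640 with 10% FBS. Stimulated with PHA in the presence of increasing compound concentrations for 72 h at 37 °C, 5% CO₂. [methyl-³H]thymidine 0.5 µCi/well added for a further 18 h, then harvested and counted by liquid scintillation. Expressed as % of stimulated control, mean ± SD of triplicates; IC50 derived.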

THP-1 [2] = experiment: Antiinflammatory activity in PMA-stimulated human THP1 cells assessed as inhibition of LPS-induced TNFalpha production at 25 ug/mL after 4 hrs; format: functional; conditions: THP-1, 4 h
Summary of the method: (§1)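 THP-1 cells plated at 2.5 × 10⁵ cells/mL and differentiated to macrophage-like cells with PMA (20 ng/mL final) for 24 h at 37 °C, 5% CO₂. Then stimulated with LPS (50 ng/mL final) and treated with test compounds. TNF-α was measured in supernatant at 4 h and IL-1β at 18 h by DuoSet ELISA.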

THP-1 [3] = experiment: Antiinflammatory activity in PMA-stimulated human THP1 cells assessed as inhibition of LPS-induced IL-1beta production at 25 ug/mL after 18 hrs; format: functional; conditions: THP-1, 18 h; summary of the method: as §1
[4] = (§2) Antiinflammatory activity in human whole blood phagocytes assessed as inhibition of respiratory burst measuring ROS after 30 mins by luminol-enhanced chemiluminescence assay; format: functional, cell-based; conditions: 0.5 h
Summary of the method: (§3)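 Luminol-enhanced chemiluminescence of whole blood phagocytes. Compounds at 1.0, 10 and 100 µg/mL in HBSS⁺⁺ (with Ca²⁺/Mg²⁺) were incubated with whole blood diluted 1:50 for 30 min at 37 °C. Luminol and serum-opsonized zymosan (S. cerevisiae) were then added. ROS kinetics were monitored by luminometer for 50 min in repeated scan mode, with positive, negative and blank controls.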

J774.2 [5] = experiment: Antiinflammatory activity in lipopolysaccharide-induced mouse J774.2 cells assessed as inhibition of nitric oxide production at 25 ug/mL after 24 hrs by Griess method; format: functional; conditions: J774.2, 24 h
Summary of the method: (§4)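 J774.2 mouse macrophages grown in DMEM with 10% FBS, seeded at 10⁶ cells/mL. NOS-2 induced with E. coli LPS; compounds at 25 µg/mL added right after LPS, 37 °C, 5% CO₂. Supernatant taken at 24 h and nitrite read by Griess reagent (sulfanilamide, then naphthylethylenediamine in 2.5% phosphoric acid), 10 min at 23 °C, A550. Quantified against a sodium nitrite standard curve; mean ± SD of duplicate readings.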

PBMC [6] = experiment: Immunosuppressive activity against human PBMC assessed as inhibition of PHA/PMA-induced IL2 production after 18 hrs by ELISA
3T3-L1 = experiment: Cytotoxicity against mouse 3T3L1 cells after 48 hrs by MTT assay; format: cell-based; conditions: 3T3-L1, 48 h
Summary of the method: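 3T3-L1 mouse embryo fibroblasts in DMEM with 10% FBS. Plated at 6 × 10⁴ cells/mL for 24 h at 37 °C, 5% CO₂, then exposed to compounds (up to 20 µg/mL) in triplicate for 48 h. Viability by MTT 0.5 mg/mL for 4 h, DMSO solubilization, absorbance at 540 nm; mean ± SD of triplicates.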

CC-1 = experiment: Cytotoxicity against Wistar rat CC1 cells after 48 hrs by MTT assay; format: cell-based; conditions: CC-1, 48 h
Summary of the method: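 Plated at 6 × 10⁴ cells/mL for 24 h at 37 °C, 5% CO₂, then exposed to compounds (up to 20 µg/mL) in triplicate for 48 h. MTT 0.5 mg/mL for 4 h, formazan dissolved in DMSO, A540; mean ± SD of triplicates.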

J774.2 [7] = experiment: Antiinflammatory activity in lipopolysaccharide-induced mouse J774.2 cells assessed as inhibition of nitric oxide production after 24 hrs by Griess method; format: functional, cell-based; conditions: J774.2, 24 h; summary of the method: as §4
Homo sapiens = species: Homo sapiens; experiment: as §2; format: functional, cell-based; summary of the method: as §3

Structure (SMILES)	IC50 (PBMC [1])	inhibition at 25 µg/mL (THP-1 [2])	inhibition at 25 µg/mL (THP-1 [3])	IC50 [4]	inhibition at 25 µg/mL (J774.2 [5])	IC50 (PBMC [6])	inhibition (PBMC [1])	IC50 (3T3-L1)	IC50 (CC-1)	IC50 (J774.2 [7])	inhibition (PBMC [6])	inhibition (Homo sapiens)
CCCCCCCCCCCSC(=S)C1=C(Nc2ccc(Cl)cc2)CC(C)(C)CC1=O	> 50 µg/mL	-56.6%	-15.8%	> 100 µg/mL	16.5%	> 20 µg/mL						
CC(=O)OC[C@H]1O[C@@H](SC(=S)C2=C(Nc3ccc(Cl)cc3)CC(C)(C)CC2=O)[C@H](OC(C)=O)[C@@H](OC(C)=O)[C@@H]1OC(C)=O	9.9 µg/mL (≈ 15.1 µM)	83.8%	46.8%	90 µg/mL	77.3%	3.5 µg/mL (≈ 5.33 µM)	Dose-dependent effect	> 20 µg/mL	> 20 µg/mL	44.3 µM	Dose-dependent effect	
CC1(C)CC(=O)C(C(=S)SCCO)=C(Nc2ccc(Br)cc2)C1	8.3 µg/mL (≈ 20 µM)	-33.5%	5.5%	> 100 µg/mL	37%	> 20 µg/mL	Dose-dependent effect				Dose-dependent effect	
CC1(C)CC(=O)C(C(=S)SCc2ccccc2)=C(Nc2ccc(Br)cc2)C1	> 50 µg/mL	-50.3%	-158%	> 100 µg/mL	38.5%	> 20 µg/mL						
CC(C)=NNC1=C2C(=S)NN=C2CC(C)(C)C1	13.2 µg/mL (≈ 52.7 µM)					14.7 µg/mL (≈ 58.7 µM)	Dose-dependent effect			36.4 µM	Dose-dependent effect	Dose-dependent effect
CCCCCCCCCCCSC(=S)C1=C(Nc2ccc(Cl)cc2Cl)CC(C)(C)CC1=O	> 50 µg/mL	29.3%	30.3%	> 100 µg/mL	39.7%	> 20 µg/mL						
CC1(C)CC(=O)C(C(=S)SCCO)=C(Nc2ccc(Cl)cc2Cl)C1	> 50 µg/mL	-50.3%	16.5%	> 100 µg/mL	44.8%	> 20 µg/mL						
CC1(C)CC(=O)C=C(Nc2ccc(Cl)cc2)C1	15 µg/mL (≈ 60.1 µM)	-4.3%	17.2%	> 100 µg/mL	62.4%	> 20 µg/mL				63.8 µM		
CC(=O)OC[C@H]1O[C@@H](SC(=S)C2=C(Nc3ccc(Cl)cc3Cl)CC(C)(C)CC2=O)[C@H](OC(C)=O)[C@@H](OC(C)=O)[C@H]1OC(C)=O	3.9 µg/mL (≈ 5.65 µM)	83.8%	86%	5.94 µg/mL	66.8%	2.1 µg/mL (≈ 3.04 µM)		> 20 µg/mL	> 20 µg/mL			
CCCCSC(=S)C1=C(Nc2ccc(Cl)cc2Cl)CC(C)(C)CC1=O	> 50 µg/mL	-14.7%	-22%	> 100 µg/mL	35.2%	> 20 µg/mL						
CC1(C)CC(=O)C=C(Nc2ccc(Br)cc2)C1	> 50 µg/mL	-31.4%	-26.8%	> 100 µg/mL	62.7%	> 20 µg/mL				49.1 µM		
CC1(C)CC(=O)C(C(=S)SCc2ccccc2)=C(Nc2ccc(Cl)cc2)C1	> 50 µg/mL	-21%	13.1%	> 100 µg/mL	10.4%	> 20 µg/mL						
CC1(C)CC(=O)C=C(Nc2ccc(Cl)cc2Cl)C1	17.6 µg/mL (≈ 61.9 µM)	6.3%	38.5%	> 100 µg/mL	42.1%	> 20 µg/mL						
CC(=O)OC[C@H]1O[C@@H](SC(=S)C2=C(Nc3ccc(Cl)cc3Cl)CC(C)(C)CC2=O)[C@H](OC(C)=O)[C@@H](OC(C)=O)[C@@H]1OC(C)=O	15.8 µg/mL (≈ 22.9 µM)	-48.2%		> 100 µg/mL	57.2%	> 20 µg/mL				16.1 µM		
CC1(C)CC(=O)C(C(=S)SCCO)=C(Nc2ccc(Cl)cc2)C1	21 µg/mL (≈ 56.8 µM)	0%	48.1%	> 100 µg/mL	43.3%	> 20 µg/mL						
CCCCCCCCCCCSC(=S)C1=C(Nc2ccc(Br)cc2)CC(C)(C)CC1=O	> 50 µg/mL	-58.7%	-22.7%	> 100 µg/mL	32.1%	> 20 µg/mL						
CCCCSC(=S)C1=C(Nc2ccc(Cl)cc2)CC(C)(C)CC1=O	> 50 µg/mL	10.5%	-92.9%	> 100 µg/mL	23.6%	> 20 µg/mL						
CCCCSC(=S)C1=C(Nc2ccc(Br)cc2)CC(C)(C)CC1=O	> 50 µg/mL	-31.4%		> 100 µg/mL	18.9%	> 20 µg/mL						
CC1(C)CC(=O)C(C(=S)SCc2ccccc2)=C(Nc2ccc(Cl)cc2Cl)C1	> 50 µg/mL	-50.3%	-119%	> 100 µg/mL	39.5%	> 20 µg/mL						
CC(=O)OC[C@H]1O[C@@H](SC(=S)C2=C(Nc3ccc(Br)cc3)CC(C)(C)CC2=O)[C@H](OC(C)=O)[C@@H](OC(C)=O)[C@@H]1OC(C)=O	8.8 µg/mL (≈ 12.6 µM)	58.7%	59.2%	> 100 µg/mL	68.4%	3.4 µg/mL (≈ 4.85 µM)	Dose-dependent effect	> 20 µg/mL	19.8 µg/mL (≈ 28.3 µM)	7.7 µM	Dose-dependent effect	
